One may read the IC50 as the concentration that gives 50% inhibition. The term Ki denotes a dissociation constant, usually derived from enzyme kinetics or from competition with a known ligand. For orientation: Kd means the concentration at which binding is half-saturated. As usually defined, the Km is the concentration of substrate that gives half-maximal velocity.

Here are results for ten molecules from article PMC9976451 (The Journal of Biological Chemistry, 2023).

Assay [1] addresses T1, human BCKDK (Homo sapiens, UniProt O14874). The experiment in a line: BCKDK biochemical assay. Conditions: for maximum BCKDK inhibition in the biochemical assay: plateau of inhibition curve. In outline: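 BCKDK freed of MBP tag by TEV cleavage. 11-point half-log test compound series (final 300 μM to 3 nM, 1% DMSO), in duplicate. Reaction started with 50 nM lipoylated fusion substrate plus 15 or 200 μM ATP; 90 min at RT. EDTA stop; Eu-anti-His/anti-pE1/ULight TR-FRET read at 665 nm. IC50 from four-parameter logistic fit.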

Assay [2] deals with PDK4 (Homo sapiens, UniProt Q16654). The experiment in a line: PDK4 biochemical assay. In a few lines:
(§1)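 Kinetic fluorescence assay (ex 360/em 485 nm) at 30 °C for 240 min using N-terminal GST-tagged kinase at 10 nM. PDK1 (aa 1–436): 6.0 μM ATP, 15 μM AQT0895. PDK4 (aa 1–411): 97 μM ATP, AQT0872. Eleven threefold dilutions (100 μM–1.7 nM final, 2% DMSO), run in duplicate, with a 30 min preincubation before enzyme. No-enzyme background subtracted. IC50 by four-parameter fit of initial rates.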

In assay [3] the target is BCKDK. Conditions: read-out: Ki as ATP competitive inhibitor of BCKDK; cited from earlier work.
Assay [4] concerns BCKD–BCKDK complex purified from rat liver. Conditions: read-out: in vitro IC50 to inhibit the BCKD–BCKDK complex, 500 μM ATP; cited from earlier work.
For assay [5], the target named is PDK1 (Homo sapiens, UniProt Q15118). In words: PDK1 biochemical assay. In a few lines:
as §1

Assay [6] has as its target T1, human BCKDK. Format: binding. In outline:
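BCKDK biotinylated with BirA during TEV cleavage, then immobilized. At least six twofold dilutions injected at 30 μl/min: 120 s association, ≥300 s dissociation. Double reference subtraction using blank injections. For competition, the same series was run with 20 μM radicicol or 20 μM BT2 in running buffer; reduced signal was read as shared site.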

Assay [7] concerns the target AT1R. To be noted: read-out: AT1R Kd; cited from earlier work.
Setting [8] is: Biochemical IC50, ATP concentration of 15 μM.
[9] abbreviates: Biochemical IC50 at 200 μM ATP, 200 μM ATP.

Like-named read-outs stand apart in the source and are kept apart here.

Chain of PDK4 (Q16654 whole entry, the tested form may be a part): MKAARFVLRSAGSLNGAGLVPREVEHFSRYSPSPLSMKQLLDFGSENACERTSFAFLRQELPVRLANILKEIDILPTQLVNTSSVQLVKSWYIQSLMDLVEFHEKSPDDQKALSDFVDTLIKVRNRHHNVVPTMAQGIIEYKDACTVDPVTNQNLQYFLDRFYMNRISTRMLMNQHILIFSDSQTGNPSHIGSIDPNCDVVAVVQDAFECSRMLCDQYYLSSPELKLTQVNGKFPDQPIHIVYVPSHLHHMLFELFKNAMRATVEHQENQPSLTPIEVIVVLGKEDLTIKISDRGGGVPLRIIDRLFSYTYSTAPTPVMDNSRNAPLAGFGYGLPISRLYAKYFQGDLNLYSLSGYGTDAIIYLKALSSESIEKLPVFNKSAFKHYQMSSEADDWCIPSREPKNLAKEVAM
Chain of PDK1 (Q15118 29-436): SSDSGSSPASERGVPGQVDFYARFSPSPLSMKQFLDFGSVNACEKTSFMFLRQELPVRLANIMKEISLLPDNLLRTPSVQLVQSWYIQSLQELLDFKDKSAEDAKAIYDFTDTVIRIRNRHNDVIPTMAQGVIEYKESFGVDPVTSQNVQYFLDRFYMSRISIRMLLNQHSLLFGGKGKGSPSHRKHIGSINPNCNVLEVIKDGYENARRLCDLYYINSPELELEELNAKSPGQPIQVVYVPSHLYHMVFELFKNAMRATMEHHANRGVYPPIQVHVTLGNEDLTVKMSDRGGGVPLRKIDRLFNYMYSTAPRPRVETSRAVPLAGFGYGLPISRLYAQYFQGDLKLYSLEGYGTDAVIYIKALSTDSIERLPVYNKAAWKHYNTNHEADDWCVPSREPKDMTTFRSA

Consider `CCCCC(=O)N(Cc1ccc(-c2ccccc2-c2nnn[nH]2)cc1)[C@H](C(=O)O)C(C)C` [valsartan], for which the half-maximal inhibitory concentration (IC50) in assay [1] (setting [8]) is 1.7 ± 1.9 µM; in assay [1] (setting [9]) it was 7.7 ± 4.4 µM; in assay [2], 78 µM; in assay [4], 37.3 µM. Moreover, the “maximum BCKDK inhibition in the biochemical assay” value (“maximum BCKDK inhibition” below) in assay [1] amounted to 100%. Also, the Ki in assay [3] is 1.36 µM.
With `COc1ccc(-c2nnn[nH]2)cc1` [fragment 1, 5-(4-methoxyphenyl)-1H-tetrazole], the half-maximal inhibitory concentration (IC50) turned out to be 205 ± 51 µM in assay [1] (setting [8]) and 232 ± 28 µM in assay [1] (setting [9]).
Regarding `O=C(O)c1sc2cc(Cl)ccc2c1Cl` [BT2, 3,6-dichlorobenzo[b]thiophene-2-carboxylic acid], the IC50 in assay [1] (setting [8]) is 0.96 ± 0.33 µM; in assay [1] (setting [9]), 0.9 ± 0.37 µM; in assay [5], 79 µM. Further, in assay [1], the “maximum BCKDK inhibition” value is given as about 75%.
Consider `CCC1CN(Cc2ccc(-c3ccccc3-c3nnn[nH]3)cc2)c2ncccc2O1` (centres unmarked) [compound 1, 4-((2'-(1H-tetrazol-5-yl)-[1,1′-biphenyl]-4-yl)methyl)-2-ethyl-3,4-dihydro-2H-pyrido[3,2-b][1,4]oxazine], for which the IC50 in assay [1] (setting [8]) was 0.0069 ± 0.0025 µM; in assay [1] (setting [9]), 0.021 ± 0.006 µM. Further, in assay [1], the “maximum BCKDK inhibition” value is 100%.
On to `CCC1CN(Cc2ccc(-c3ccccc3-c3nnn[nH]3)cc2)c2ncccc2O1` (centres unmarked) [compound 1∗, 4-((2'-(1H-tetrazol-5-yl)-[1,1′-biphenyl]-4-yl)methyl)-2-ethyl-3,4-dihydro-2H-pyrido[3,2-b][1,4]oxazine], for which half-maximal inhibition in assay [1] (in vitro biochemical activity) (IC50) required 0.032 ± 2e-05 µM.
On the same count and under the same terms, as for `CCC1CN(Cc2ccc(-c3ccccc3-c3nnn[nH]3)cc2)c2ncccc2O1` (racemic) [racemic, 4-((2'-(1H-tetrazol-5-yl)-[1,1′-biphenyl]-4-yl)methyl)-2-ethyl-3,4-dihydro-2H-pyrido[3,2-b][1,4]oxazine], the figure is 0.011 ± 0.0025 µM.
On to `C[C@@H]1C[C@H]2O[C@@H]2/C=C\C=C\C(=O)Cc2c(Cl)c(O)cc(O)c2C(=O)O1` [radicicol], for which the IC50 in assay [1] (setting [8]) is 25 ± 3.8 µM; in assay [1] (setting [9]) it was 110 ± 21 µM. Further, the “maximum BCKDK inhibition” value in assay [1] is recorded as 100%. In assay [6], this molecule came in with a Kd of 1.47 µM.
Consider `Cc1ccc(-c2ccccc2-c2nnn[nH]2)cc1` [fragment 2, 5-(4′-methyl-[1,1′-biphenyl]-2-yl)-1H-tetrazole], for which the half-inhibitory concentration (IC50) was determined as 37.3 ± 7.1 µM in assay [1] (setting [8]) and 38.7 ± 3.7 µM in assay [1] (setting [9]).
In the case of `CCCc1nc(C(C)(C)O)c(C(=O)O)n1Cc1ccc(-c2ccccc2-c2nnn[nH]2)cc1` [olmesartan acid], in assay [1] (read-out: In vitro IC50, Supplementary Table 1, BDK inhibition), the IC50 came to 43.7 µM. Further, the Kd in assay [7] was 0.0069 µM.
On to `Nc1ncnc2c1ncn2[C@@H]1O[C@H](COP(=O)(O)OP(=O)(O)OP(=O)(O)O)[C@@H](O)[C@H]1O` [ATP], for which the Km in assay [1] (read-out: Km of ATP, determined in the biochemical assay format) worked out at 13.6 ± 0.32 µM.
